Experimental findings from ChEMBL document CHEMBL1148122, “Sesquiterpenoids from Tithonia diversifolia with potential cancer chemopreventive activity” (J Nat Prod, 2002) are described below.

One experiment deals with Col2. Put plainly: Antiproliferative activity against human Col2 cells after 3 days by sulforhodamine B assay. It counts as functional, cell-based. Conditions: for IC50: Col2, 72 h. The essentials:
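Col2 human colon cancer cells grown in MEME with 10% NEAA, antibiotic-antimycotic and 10% FBS at 37 °C, 5% CO2. Exponentially growing cells were added to wells containing compounds in DMSO and grown 3 days. Cells were then TCA-fixed and stained with 0.4% SRB in 1% acetic acid, and the dye was solubilized in 0.1 M Tris. Absorbance read at 515 nm; % growth calculated against day-0 and DMSO-control absorbances.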
Background: In SRB staining, fixed cells bind dye roughly in proportion to their protein.

The next experiment relates to HL-60. Put plainly: Induction of cell differentiation of human HL60 cells at 4 ug/mL after 4 days by non-specific esterase determination. It counts as functional, cell-based. Conditions: for % differentiation: HL-60, 96 h. The essentials: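 HL-60 cells kept in RPMI 1640 with 10% fetal calf serum and penicillin/streptomycin at 37 °C, 5% CO2. Cells at 1.2 × 10^5 cells/mL, preincubated 18 h, then added to compounds in DMSO (final 0.1% v/v). After 4 days, α-naphthyl acetate esterase was stained cytochemically, ≥200 cells counted microscopically in duplicate, and the % differentiated cells recorded.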

A short description of experiment [1]: Inhibition of 7,12-dimethylbenz[a]anthracene-induced preneoplastic lesions in a BALB/c mouse mammary gland culture at 10 ug/mL treated for 10 days before DMBA-challenge measured after 14 days. It counts as functional, tissue-based. The essentials:
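BALB/c female mice were primed 9 days with estradiol (1 µg) and progesterone (1 mg). Second thoracic mammary glands were cultured 10 days at 37 °C in 95% O2/5% CO2 in Waymouth's 752/1 MB medium with insulin, prolactin, aldosterone and hydrocortisone. DMBA 2 µg/mL was given at 72–96 h and compounds on days 1–10. Glands then regressed 14 days with insulin only and were scored for lesion incidence. % inhibition is relative to the DMBA control.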

In brackets after ≈: the same amount, converted by molar mass. Activity calls are given as the source filed them. The rule behind the calls is not given here.

Turning to `C=C1C(=O)O[C@@H]2C[C@H](C)[C@@]3(O)CC[C@@](C)(C[C@@H](OC(=O)C(C)C)[C@@H]12)O3`, the result in the experiment with Col2 and in the experiment on HL-60 was inactive.

Compound `C=C1C(=O)O[C@@H]2/C=C(/C)C(=O)[C@@H]3O[C@H]3[C@](C)(O)C[C@@H](OC(=O)C(C)C)[C@@H]12` had a % inhibition in experiment [1] of 44.4%. Also, 1.7 µg/mL (≈ 4.67 µM) corresponded to half-maximal inhibition in the experiment on Col2 (IC50). Besides, the % differentiation in the experiment with HL-60 was less than 10%.

With `C=C1C(=O)O[C@@H]2C[C@H](C)[C@@]3(O)C[C@H](O)[C@@](C)(C[C@@H](OC(=O)C(C)C)[C@@H]12)O3`, the outcome in the experiment on Col2 and with HL-60 was inactive.

In experiment [1], `C=C1C(=O)O[C@H]2[C@H]1[C@H](OC(=O)C(C)C)C[C@@]1(C)[C@H](O)C[C@H](OC(C)=O)[C@@](C)(O)[C@H]21` [TITHOFOLINOLIDE] gave a % inhibition of 40.2%. Besides, the IC50 in the experiment on Col2 was more than 20 µg/mL. This compound displayed a % differentiation with HL-60 of 37.4%.

In the experiment with Col2, `C=C1C(=O)O[C@@H]2C[C@H](C)[C@]3(O)O[C@@](C)(C[C@H]3O)C[C@@H](OC(=O)C(C)C)[C@@H]12` yielded an IC50 of more than 20 µg/mL. In the experiment with HL-60, this compound displayed a % differentiation of less than 10%.

The compound `C=C1C(=O)O[C@H]2[C@H]1[C@H](OC(=O)C(C)C)C[C@@](C)(O)[C@@H]1CC(=O)[C@@](C)(O)[C@H]21` gave a % inhibition in experiment [1] of 48.7%. In addition, the IC50 in the experiment with Col2 is 18.9 µg/mL (≈ 51.6 µM). Besides, in the experiment on HL-60, the % differentiation was 32.4%.

In the experiment with Col2, `COC(=O)/C=C/[C@@H]1CC[C@@]2(C)CC[C@@H](OC(C)=O)[C@@](C)(O)[C@@H]2C1` came in with an IC50 of more than 20 µg/mL. Further, the % differentiation in the experiment with HL-60 is less than 10%.

For the compound `C=C(C(=O)OC)[C@@H]1CC[C@@]2(C)CC[C@@H](OC(C)=O)[C@@](C)(O)[C@@H]2C1`, the result in the experiment on Col2 and in the experiment on HL-60 was inactive.

`C=C1C(=O)O[C@H]2[C@H]1[C@H](OC(=O)C(C)C)C[C@@]1(C)[C@H](O)C[C@H](OC(C)=O)C(=C)[C@H]21`: the % inhibition in experiment [1] was found to be 63%. In addition, the IC50 in the experiment with Col2 amounted to 5.9 µg/mL (≈ 15 µM). For the same compound, the % differentiation in the experiment on HL-60 was 33.9%.

In experiment [1], `C=C1C(=O)O[C@@H]2/C=C(/C)C(=O)/C=C/[C@](C)(O)C[C@@H](OC(=O)C(C)C)[C@@H]12` [TAGITININ C] yielded a % inhibition of 44.4%. In the experiment with Col2, this compound registered an IC50 of 0.7 µg/mL (≈ 2.01 µM). For the same compound, in the experiment on HL-60, the % differentiation was 20%.

As a reminder, the % inhibition is the relative decrease from the control value, in per cent. The IC50 is the concentration needed to halve the response being measured. Read a high IC50 as weaker potency in that assay.
